This is an account of results in publication PMC3213326 (Molecular cancer therapeutics, 2011).

Assay [1] has as its system KM12 colon cancer cell line. Nature of the assay: NCI-60 panel screen, KM12. It counts as cell-based, human. Particulars: 10 µM, cell line highly expressing KLF5.
The subject of assay [2] is NCI-60 panel of human cancer cell lines. Nature of the assay: NCI-60 panel screen. Type of assay: cell-based. The note with it: 10 µM.
For the next assay, the system named is DLD-1 cells. Nature of the assay: Cell viability assay. Type of assay: cell-based, human. Particulars: 48 h; for effect on proliferation of DLD-1 cells: various concentrations. The method in brief:
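DLD-1 cells were plated at 10⁴ per well in 96-well plates. They were dosed at once with increasing concentrations of test compound in DMSO (final 0.4%) or with DMSO alone. After 48 h, viability was read by Cell-Titer Glo luminescence. The DMSO control was set to 100%. Runs were done in triplicate, and IC50 came from a nonlinear sigmoidal dose-response fit.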

In assay [3] the test system is KLF5. The assay is described as follows: Western blot of endogenous KLF5 levels in IEC-6 cells. It counts as cell-based, rat. The note with it: wide range of concentrations.
The next assay has as its system EGR1. Nature of the assay: Western blot of EGR1 in DLD-1 cells. It counts as cell-based, human. The note with it: DLD-1, 10 µM, 24 h. The procedure, abridged:
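DLD-1 cells were seeded at 2 × 10⁵ per well in 1 ml medium. At 24 h after seeding they were given test compound in DMSO or DMSO alone for 24 h. Lysates were made in Laemmli buffer, separated by polyacrylamide gel electrophoresis and transferred to nitrocellulose. Membranes were probed with rabbit anti-EGR1, and scanned films were quantified by densitometry.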
On the technique in general: Immunoblotting shows a protein as a band on a membrane.

Another assay deals with leukemia cell lines. Nature of the assay: NCI-60 panel screen, leukemia lines. It counts as cell-based, human. Particulars: 10 µM.
Assay [4] has as its system KLF5. The assay is described as follows: Western blot of endogenous KLF5 protein levels in DLD-1 cells. Type of assay: cell-based, human. Particulars: 24 h; for effect on endogenous KLF5 levels: DLD-1, 10 µM. The method in brief: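 DLD-1 cells were seeded at 2 × 10⁵ per well in 1 ml medium. At 24 h after seeding they were treated with 5 or 10 µM test compound in DMSO, or with DMSO alone, for 24 h. Cells were lysed in Laemmli buffer, run on polyacrylamide gel and transferred to nitrocellulose. Blots were probed with rabbit polyclonal anti-KLF5 (residues 95–111) and mouse monoclonal anti-β-actin, and scanned films were quantified by densitometry.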

As to `CN(C(=O)COC(=O)/C=C/c1cccc([N+](=O)[O-])c1)C1CCS(=O)(=O)C1` (stereo not shown) [CID 5951923], the “inhibition of KM12 colon cancer cell line” value in assay [1] is recorded as “poor inhibition”. Moreover, in assay [2], the “potency of inhibition in NCI-60 panel” value is listed as “potency was weak”. Also, the “effect on proliferation of DLD-1 cells” value in the assay with DLD-1 cells was “inhibited proliferation of DLD-1 cells in a dose-dependent manner”. Moreover, the “effect on endogenous KLF5 levels in IEC-6 cells” value with KLF5 [3] is “neither CIDs 4395011 nor 5951923 reduced endogenous KLF5 levels”. In the assay on EGR1, the “effect on EGR1” value is reported as “downregulated EGR1”. For the same compound, the “inhibition of leukemia cell lines” value with leukemia cell lines is on record as “inhibition in a number of leukemia cell lines”.

With `C[C@@H]1O[C@@H](O[C@H]2C[C@@H](O)[C@]3(CO)[C@H]4[C@H](O)C[C@]5(C)[C@@H](C6=CC(=O)OC6)CC[C@]5(O)[C@@H]4CC[C@]3(O)C2)[C@H](O)[C@H](O)[C@H]1O` [compound 439501], the “inhibitory effect on KLF5 levels relative to the other three tested compounds” value in the assay with KLF5 [4] (DLD-1, 5 and 10 µM) is given as “more pronounced”. In addition, in the assay with DLD-1 cells, the “effect on proliferation of DLD-1 cells” value was “inhibited proliferation of DLD-1 cells in a dose-dependent manner”. Moreover, the IC50 in the assay on DLD-1 cells (read-out: IC50 for DLD-1 proliferation (cell viability), Cell-Titer Glo) was 46 nM.

For `CC1=CCCC2(C)C(CCC2(O)CN(CCc2cccs2)S(=O)(=O)c2cccs2)c2ccc(cc2C(=O)Cc2c(F)cccc2Cl)CC(O)CC1` (stereo not shown) [compound 4395011], the “effect on endogenous KLF5 levels in IEC-6 cells” value in the assay on KLF5 [3] is on record as “neither CIDs 4395011 nor 5951923 reduced endogenous KLF5 levels”.

For `CN(C(=O)CNC(=O)/C=C/c1cccc([N+](=O)[O-])c1)C1CCS(=O)(=O)C1` (stereo not shown) [compound 46931037], in the assay with KLF5 [4], the “effect on endogenous KLF5 levels” value was “similarly affect KLF5 protein levels”. Further, the “effect on EGR1” value in the assay with EGR1 is reported as “downregulated EGR1”.

For the compound `CN(C(=O)CNC(=O)/C=C/c1cccc(Cl)c1)C1CCS(=O)(=O)C1` (stereo not shown) [compound 46931043], in the assay with KLF5 [4], the “effect on endogenous KLF5 levels” value is “similarly affect KLF5 protein levels”.
